Data as given in ChEMBL document CHEMBL1255300, “Pharmacodynamics of the antibacterial effect and emergence of resistance to tomopenem, formerly RO4908463/CS-023, in an in vitro pharmacokinetic model of Staphylococcus aureus infection” (Antimicrob Agents Chemother, 2008).
≈ marks a conversion by molar mass, not a printed value. Calls of active or inactive are those of the source. The rule behind the calls is not given here.

What was measured:
[1] = tested on: Staphylococcus aureus; experiment: Antibacterial activity against methicillin-resistant Staphylococcus aureus 33922 infected in in vitro pharmacokinetic model assessed as reduction in viable count at 1500 mg, iv every 8 hrs measured after 36 hrs using 10^8 CFU/ml inoculum; assay type: functional
[2] = tested on: Staphylococcus aureus; experiment: Antibacterial activity against methicillin-resistant Staphylococcus aureus 33827 infected in in vitro pharmacokinetic model assessed as time required to 99% killing at 750 mg, iv every 8 hrs using 10^8 CFU/ml inoculum; assay type: functional
Summary of the method: (§1)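 Single-compartment dilutional in vitro PK model, 10% Mueller-Hinton broth, 37°C, stirred, dilution 132 ml/h. […] Inoculum 10^6 CFU/ml (added 45 min pre-dose) or 10^8 CFU/ml (run overnight). Viable counts by spiral plating, beta-lactamase neutralization, detection limit 10^2 CFU/ml. At least triplicate.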

[3] = tested on: Staphylococcus aureus; experiment: Antibacterial activity against methicillin-resistant Staphylococcus aureus 33820 assessed as viable count at 4 times of MIC after 48 hrs using 10^6 CFU/ml inoculum; assay type: functional, organism-based
[4] = tested on: Staphylococcus aureus; experiment: Antibacterial activity against methicillin-resistant Staphylococcus aureus 33921 infected in in vitro pharmacokinetic model assessed as reduction in viable count at 1500 mg, iv every 8 hrs measured after 48 hrs using 10^6 CFU/ml inoculum; assay type: functional; summary of the method: as §1
[5] = tested on: Staphylococcus aureus; experiment: T>MIC for 3-log drop in count in methicillin-resistant Staphylococcus aureus 33815 in in vitro pharmacokinetic model after 24 hrs using 10^6 CFU/ml inoculum; assay type: functional
[6] = tested on: Staphylococcus aureus; experiment: Antibacterial activity against methicillin-resistant Staphylococcus aureus 33921 infected in in vitro pharmacokinetic model assessed as reduction in viable count at 750 mg, iv every 8 hrs measured after 24 hrs using 10^6 CFU/ml inoculum; assay type: functional
[7] = tested on: Staphylococcus aureus; experiment: AUBKC (0 to 48 hrs) in methicillin-sensitive Staphylococcus aureus 5956 infected in in vitro pharmacokinetic model at 1500 mg, iv every 8 hrs using 10^6 CFU/ml inoculum; assay type: functional
Summary of the method: (§2)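 Single-compartment dilutional in vitro PK model at 37°C in 10% Mueller-Hinton broth, stirred, flow 132 ml/h. […] Inoculum 10^6 CFU/ml added 45 min before dosing, or 10^8 CFU/ml run overnight. Viable counts with β-lactamase neutralisation. AUBKC by log-linear trapezoidal rule, at least triplicate.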

[8] = tested on: Staphylococcus aureus; experiment: Antibacterial activity against methicillin-resistant Staphylococcus aureus 33820 infected in in vitro pharmacokinetic model assessed as reduction in viable count at 1500 mg, iv every 8 hrs measured after 36 hrs using 10^6 CFU/ml inoculum; assay type: functional
Summary of the method: (§3)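 Single-compartment dilutional in vitro PK model, 37°C, stirred, in 10% Mueller-Hinton broth. […] Inoculum 10^6 CFU/ml from a 24-h plate culture was added 45 min before dosing. Viable counts by spiral plating on nutrient agar with β-lactamase neutralization. Log change was taken from time 0; detection limit 10^2 CFU/ml; at least triplicate.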

[9] = tested on: Staphylococcus aureus; experiment: AUBKC (0 to 24 hrs) in methicillin-resistant Staphylococcus aureus 33820 infected in in vitro pharmacokinetic model at 1500 mg, iv every 8 hrs using 10^6 CFU/ml inoculum; assay type: functional; summary of the method: as §2
[10] = tested on: Staphylococcus aureus; experiment: T>MIC for 1-log drop in count in methicillin-resistant Staphylococcus aureus 33827 in in vitro pharmacokinetic model after 24 hrs using 10^8 CFU/ml inoculum; assay type: functional
[11] = tested on: Staphylococcus aureus; experiment: Antibacterial activity against methicillin-resistant Staphylococcus aureus 33820 in in vitro pharmacokinetic model assessed as viable count at 4 times of MIC; assay type: functional
Summary of the method: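 Population analysis before drug exposure (time 0). Model samples were plated on nutrient agar without drug and with tomopenem at 2×, 4× and 6× MIC (10% MHB MIC), and growth was recorded as log CFU/ml. Detection limit 2 log10.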

[12] = tested on: Staphylococcus aureus; experiment: Antibacterial activity against methicillin-resistant Staphylococcus aureus 33827 infected in in vitro pharmacokinetic model assessed as time required to 99.9% killing at 1500 mg, iv every 8 hrs using 10^8 CFU/ml inoculum; assay type: functional; summary of the method: as §1
[13] = tested on: Staphylococcus aureus; experiment: Antibacterial activity against methicillin-resistant Staphylococcus aureus 33815 infected in in vitro pharmacokinetic model assessed as reduction in viable count at 1500 mg, iv every 8 hrs measured after 36 hrs using 10^8 CFU/ml inoculum; assay type: functional
Summary of the method: (§4)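 PK model at 37°C in 10% MHB. […] A 0.5 McFarland suspension (1 ml) was added and the model run overnight to reach 10^8 CFU/ml before dosing. Counts were spiral-plated on nutrient agar with β-lactamase. Change in log CFU/ml was measured from time 0; at least triplicate.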

[14] = tested on: Staphylococcus aureus; experiment: T>MIC in methicillin-resistant Staphylococcus aureus 33820 infected in vitro pharmacokinetic model at 1500 mg, iv every 8 hrs; assay type: functional
[15] = tested on: Staphylococcus aureus; experiment: Antibacterial activity against methicillin-resistant Staphylococcus aureus 33815 infected in in vitro pharmacokinetic model assessed as reduction in viable count at 750 mg, iv every 8 hrs measured after 36 hrs using 10^8 CFU/ml inoculum; assay type: functional; summary of the method: as §4
[16] = tested on: Staphylococcus aureus; experiment: Antibacterial activity against methicillin-resistant Staphylococcus aureus 33820 infected in in vitro pharmacokinetic model assessed as reduction in viable count at 1500 mg, iv every 8 hrs measured after 12 hrs using 10^6 CFU/ml inoculum; assay type: functional; summary of the method: as §3
[17] = tested on: Staphylococcus aureus; experiment: Antibacterial activity against methicillin-resistant Staphylococcus aureus; assay type: functional
[18] = tested on: Staphylococcus aureus; experiment: Antibacterial activity against methicillin-resistant Staphylococcus aureus 33922 infected in in vitro pharmacokinetic model assessed as reduction in viable count at 750 mg, iv every 8 hrs measured after 48 hrs using 10^6 CFU/ml inoculum; assay type: functional
[19] = tested on: Staphylococcus aureus; experiment: Antibacterial activity against methicillin-resistant Staphylococcus aureus 33829 by broth dilution method; assay type: functional
Summary of the method: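 MIC by CLSI broth dilution, or by broth dilution in 10% Mueller-Hinton broth at nondoubling dilutions.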

[20] = tested on: Serum; experiment: Drug level in human serum at 700 mg; assay type: ADME, cell-free
[21] = tested on: Staphylococcus aureus; experiment: AUBKC (0 to 24 hrs) in methicillin-resistant Staphylococcus aureus 33827 infected in in vitro pharmacokinetic model at 1500 mg, iv every 8 hrs using 10^6 CFU/ml inoculum; assay type: functional; summary of the method: as §2
[22] = tested on: Staphylococcus aureus; experiment: Antibacterial activity against methicillin-resistant Staphylococcus aureus 33815 infected in in vitro pharmacokinetic model assessed as time required to 99% killing at 750 mg, iv every 8 hrs using 10^8 CFU/ml inoculum; assay type: functional
Summary of the method: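 T99 and T99.9 were taken as the times for the count to fall 99% or 99.9% from time 0, using serial viable counts over 48 h. Inoculum was 10^8 CFU/ml, grown overnight in the model before dosing.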

[23] = tested on: Staphylococcus aureus; experiment: Antibacterial activity against methicillin-resistant Staphylococcus aureus 33922 assessed as viable count at 4 times of MIC after 24 hrs using 10^6 CFU/ml inoculum; assay type: functional, organism-based
[24] = tested on: Staphylococcus aureus; experiment: T>MIC for 4-log drop in count in methicillin-resistant Staphylococcus aureus 33827 in in vitro pharmacokinetic model after 24 hrs using 10^6 CFU/ml inoculum; assay type: functional
[25] = tested on: Staphylococcus aureus; experiment: Antibacterial activity against methicillin-sensitive Staphylococcus aureus 5956 assessed as viable count at 4 times of MIC after 48 hrs using 10^6 CFU/ml inoculum; assay type: functional, organism-based
[26] = tested on: Staphylococcus aureus; experiment: AUBKC (0 to 48 hrs) in methicillin-resistant Staphylococcus aureus 33922 infected in in vitro pharmacokinetic model at 1500 mg, iv every 8 hrs using 10^6 CFU/ml inoculum; assay type: functional; summary of the method: as §2

Q: How did the log10CFU/ml [1] turn out when `C[C@@H](O)[C@H]1C(=O)N2C(C(=O)O)=C(S[C@H]3C[C@@H](C(=O)N4CC[C@H](NC(=O)CNC(=N)N)C4)N(C)C3)[C@H](C)[C@H]12` [TOMOPENEM] was run?
A: 5.2

Q: And the Time [2]?
A: 12 h

Q: And the Activity [3]?
A: Active

Q: And the log10CFU/ml [4]?
A: 3.7

Q: And the “fT>MIC” value [5]?
A: 17.1%

Q: What about the log10CFU/ml [6] of the same compound?
A: 4

Q: What about the AUBC [7] of the same compound?
A: 22.7 log10CFU/ml.hr

Q: And the log10CFU/ml [8]?
A: 3.8

Q: What about the AUBC [9] of the same compound?
A: 23.4 log10CFU/ml.hr

Q: And the “fT>MIC” value [10]?
A: 19.5%

Q: And the log10CFU/ml [11]?
A: <2

Q: What about the Time [12] of the same compound?
A: 12 h

Q: What about the log10CFU/ml [13] of the same compound?
A: 3.9

Q: And the “fT>MIC” value [14]?
A: 98%

Q: And the log10CFU/ml [15]?
A: 5.5

Q: And the log10CFU/ml [16]?
A: 4.2

Q: What about the MIC50 [17] of the same compound?
A: 2 µg/mL (≈ 3.72 µM)

Q: What about the MIC90 [17] of the same compound?
A: 4 µg/mL (≈ 7.44 µM)

Q: And the log10CFU/ml [18]?
A: 3.9

Q: And the MIC [19]?
A: 2 µg/mL (≈ 3.72 µM)

Q: And the Drug uptake [20]?
A: 44 mg/L

Q: What about the AUBC [21] of the same compound?
A: 28.1 log10CFU/ml.hr

Q: What about the Time [22] of the same compound?
A: 16 h

Q: And the Activity [23]?
A: inactive

Q: And the “fT>MIC” value [24]?
A: 61%

Q: What about the Activity [25] of the same compound?
A: inactive

Q: What about the AUBC [26] of the same compound?
A: 16.9 log10CFU/ml.hr
